Test results: ChEMBL document CHEMBL1122033, “Chemistry and hypoglycemic activity of N-[[(Dialkylamino)alkoxy]phenyl]benzamidines” (J Med Chem, 1982)

Key:
[1] = Lethality in 50% (LD50) of male and female CF-1 strain mice weighing 16-25g, intraperitoneal administration; assay type: ADME, organism-based; conditions: both, CF-1, mouse, in vivo, ip
Procedure, shortened: (§1)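 Four mice per dose level. Drug dissolved in distilled water and suspended in 0.5% carboxymethylcellulose or 0.5% gelatin, with pH adjusted by 1 N HCl or 1 N NaOH where the drug tolerated it. Doses logarithmically spaced, given orally or intraperitoneally. Mice observed 7 days after dosing. LD50 derived by the Bliss method, expressed in mg/kg.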

[2] = Dose that produces lethality in 50% (LD50) of male and female carworth farms CF-1 strain mice weighing 16-25 g oral (po) route of administration; assay type: ADME, organism-based; conditions: both, CF-1, mouse, in vivo; procedure, shortened: as §1
[3] = test system: Rattus norvegicus; assay: Blood sugar lowering (hypoglycemic activity) in the glucose-primed rat at a dose of 100 mg/kg; Decrease in blood sugar level.; assay type: functional
Procedure, shortened: (§2)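 Male Sprague–Dawley rats, 140–150 g, groups of six, fasted 16 h. Each rat got 100 mg glucose s.c. in 0.5 mL isotonic NaCl, then the test agent at once orally as an aqueous carboxymethylcellulose suspension (0.5 mL); controls got vehicle. At 2 h, under light ether, blood was taken by cardiac puncture. Glucose was read by Autoanalyzer (Hoffman method). Values are percent difference from vehicle controls.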

[4] = test system: Rattus norvegicus; assay: Compound was evaluated for the blood sugar lowering (hypoglycemic activity) in the glucose-primed rat at a dose of 100 mg/kg; Increase in blood sugar level; assay type: functional; procedure, shortened: as §2
[5] = test system: Rattus norvegicus; assay: Compound was evaluated for the blood sugar lowering (hypoglycemic activity) in the glucose-primed rat at a dose of 100 mg/kg; assay type: functional; procedure, shortened: as §2
[6] = test system: Cavia porcellus; assay: Evaluated in normal, fasted guinea pig for the percentage reduction in blood glucose level after 5 hr as compared to pretreatment blood glucose values at a dose of 100 mg of free base / kg body weight administered orally; assay type: functional
Procedure, shortened: (§3)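 Male and female Hartley guinea pigs, 450–500 g, were food-deprived (water allowed) 18 h and split by sex into groups of four. A zero-time blood sample was taken by cardiac puncture, then drug was given, and blood was drawn again 5 h later. Percent reduction in blood glucose is relative to pretreatment values.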

[7] = test system: Monkey; assay: Evaluated in normal, fasted monkey for the percentage reduction in blood glucose level as compared to pretreatment blood glucose values at a dose of 150 mg of free base / kg body weight administered orally; assay type: functional, Cercopithecidae
Procedure, shortened: (§4)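 Male and female rhesus monkeys (2–3 kg) were food-deprived, with water, for 18 h. Pretreatment blood was taken from the popliteal vein. Dosing was oral by stomach tube, with repeat sampling 5 h post-dose. Results are percent reduction in blood glucose relative to pretreatment values.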

[8] = Lethal dose required to produce 50% lethality in male and female carworth farms CF-1 strain mice weighing 16-25 g administered intraperitoneally; conditions: both, CF-1, rat, in vivo, ip
[9] = Lethal dose required to produce 50% lethality in male and female carworth farms CF-1 strain mice weighing 16-25 g administered orally; conditions: both, CF-1, in vivo, po
[10] = test system: Rattus norvegicus; assay: Evaluated in glucose-primed, fasted rat for the percentage reduction in blood glucose level after 2 hr as compared to control groups at a dose of 50 mg of free base / kg body weight administered orally; assay type: functional; procedure, shortened: as §2
[11] = test system: Rattus norvegicus; assay: Evaluated in glucose-primed, fasted rat for the percentage reduction in blood glucose level after 2 hr as compared to control groups at a dose of 100 mg of free base / kg body weight administered orally; assay type: functional; procedure, shortened: as §2
[12] = test system: Rattus norvegicus; assay: Evaluated in glucose-primed, fasted rat for the percentage reduction in blood glucose level after 2 h as compared to control groups at a dose of 25 mg of free base / kg body weight administered orally; assay type: functional; procedure, shortened: as §2
[13] = test system: Rattus norvegicus; assay: Evaluated in alloxanized, diabetic rat for the percentage reduction in blood glucose level as compared to pretreatment blood glucose values at a dose of 100 mg of free base / kg body weight administered orally.; assay type: functional
Procedure, shortened: (§5)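 Three days later, rats positive for urine glucose (reagent strip) formed groups of six. Tail-vein blood was taken before oral dosing and again at 5 h. Percent reduction is versus pretreatment glucose.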

[14] = test system: Rattus norvegicus; assay: Evaluated in alloxanized, diabetic rat for the percentage reduction in blood glucose level as compared to pretreatment blood glucose values at a dose of 200 mg of free base / kg body weight administered orally.; assay type: functional; procedure, shortened: as §5
[15] = test system: Rattus norvegicus; assay: Evaluated in glucose primed, adrenalectomized rat for the percentage reduction in blood glucose level as compared to pretreatment blood glucose values at a dose of 25 mg of free base / kg body weight administered orally
[16] = Dose that produces lethality in 50% (LD50) of male and female carworth farms CF-1 strain mice weighing 16-25 g intraperitoneal (ip) route of administration; assay type: ADME, organism-based; conditions: both, CF-1, mouse, in vivo; procedure, shortened: as §1
[17] = test system: Rattus norvegicus; assay: Evaluated for the blood sugar lowering (hypoglycemic activity ) in the glucose-primed rat at a dose of 100 mg/kg; assay type: functional; procedure, shortened: as §2
[18] = test system: Rattus norvegicus; assay: Compound was evaluated for the blood sugar lowering (hypoglycemic activity ) in the glucose-primed rat at a dose of 50 mg of base/kg; assay type: functional; procedure, shortened: as §2
[19] = test system: Cavia porcellus; assay: Evaluated in normal, fasted guinea pig for the percentage reduction in blood glucose level after 5 hr as compared to pretreatment blood glucose values at a dose of 25 mg of free base / kg body weight administered orally; assay type: functional; procedure, shortened: as §3
[20] = test system: Monkey; assay: Evaluated in normal, fasted monkey for the percentage reduction in blood glucose level after 5 hr as compared to pretreatment blood glucose values at a dose of 10 mg of free base / kg body weight administered orally; assay type: functional, Cercopithecidae; procedure, shortened: as §4
[21] = test system: Rattus norvegicus; assay: Evaluated in alloxanized, diabetic rat for the percentage reduction in blood glucose level after 5 hr as compared to pretreatment blood glucose values at a dose of 100 mg of free base / kg body weight administered orally; assay type: functional; procedure, shortened: as §5

SMILES	LD50 [1] [mg/kg]	LD50 [2] [mg/kg]	Change [3] [%]	further results
Cc1cccc(/N=C(\Nc2ccc(OCCN(C(C)C)C(C)C)cc2)c2ccccc2)c1C	360	1000	23.2	
CN/C(=N/c1ccc(OCCN(C(C)C)C(C)C)cc1)c1ccccc1	112	500		Change [4]: 13.1%
CC(C)N(CCOc1ccc(N/C(=N\c2ccc(Cl)cc2)c2ccccc2)cc1)C(C)C	1000	1000	31	
CC(C)N(CCOc1ccc(N/C(=N\C2CCCCC2)c2ccccc2)cc1)C(C)C	137	373	9.8	
C=CC/N=C(\Nc1ccc(OCCN(C(C)C)C(C)C)cc1)c1ccccc1	125	653	15	
CC(C)CN/C(=N/c1ccc(OCCN(C(C)C)C(C)C)cc1)c1ccccc1	80	360	22.8	
CCN(CC)CCOc1ccc(N/C(=N\c2ccccc2)c2ccccc2)cc1.O=C(O)C(=O)O	100	687	6.8	
CN(CCOc1ccc(N/C(=N\c2ccccc2)c2ccccc2)cc1)c1ccccc1	587	1000	10.3	
Br.c1ccc(/N=C(\Nc2ccc(OCCN3CCOCC3)cc2)c2ccccc2)cc1	400	715		Change [5]: 0%
Br.CCN/C(=N/c1ccc(OCCN(C(C)C)C(C)C)cc1)c1ccccc1	100	687	6.8	
COc1ccc(N/C(=N/c2ccc(OCCN(C(C)C)C(C)C)cc2)c2ccccc2)cc1.Cl	160	687	33.5	
CC(C)N(CCOc1ccc(N/C(=N\c2ccccc2)c2ccc(Cl)cc2)cc1)C(C)C.Cl	400	1000	3.2	
Br.c1ccc(/N=C(\Nc2ccc(OCCN3CCCCC3)cc2)c2ccccc2)cc1	142	467		Change [4]: 5.2%
CC(C)N(CCOc1ccc(N/C(=N\c2ccc(Cl)cc2)c2ccccc2)cc1)C(C)C.Cl			30.9	Reduction [6]: 14%; Reduction [7]: 35%; LD50 [8]: 1000 mg/kg; LD50 [9]: 1000 mg/kg; Reduction [10]: 23.5%; Reduction [11]: 30.9%; Reduction [12]: 18.8%; Reduction [13]: 7.4%; Reduction [14]: 28.8%; Reduction [15]: 31.4%
CC(C)N(CCSc1ccc(N/C(=N\c2ccccc2)c2ccccc2)cc1)C(C)C.Cl	285	400	35.6	
COc1ccc(/C(=N\c2ccc(OCCN3CCCC3)cc2)Nc2ccccc2)cc1.Cl			14	
CC(C)N(CCCOc1ccc(N/C(=N\c2ccc(Cl)cc2)c2ccccc2)cc1)C(C)C.Cl	187	1000	18.3	
Br.COc1ccc(N/C(=N/c2ccc(OCCCN3CCCC3)cc2)c2ccccc2)cc1	108	400	25.7	
Br.COc1ccc(N/C(=N/c2ccc(OCCN3CCCC3)cc2)c2ccccc2)cc1	148	900	35	

SMILES	LD50 [1] [mg/kg]	LD50 [2] [mg/kg]	Change [3] [%]	further results
CCCCN(CCCC)CCCOc1ccc(N/C(=N\c2ccccc2)c2ccccc2)cc1.Cl	148	867	10.9	
Br.c1ccc(CN(CCOc2ccc(N/C(=N\c3ccccc3)c3ccccc3)cc2)Cc2ccccc2)cc1				Change [5]: 0%
Br.CC(C)N(CCOc1ccc(N/C(=N\c2ccc(F)cc2)c2ccccc2)cc1)C(C)C	143	630	26	
COc1ccc(N/C(=N/c2ccc(OCCCN(C(C)C)C(C)C)cc2)c2ccccc2)cc1.Cl	108	450	34.1	
CCCCN(CCCC)CCOc1ccc(N/C(=N\c2ccccc2)c2ccccc2)cc1.Cl	160	800	22.5	
CC(C)N(CCc1ccc(/C(=N\c2ccccc2)Nc2ccccc2)cc1)C(C)C.Cl		587	32.4	LD50 [16]: 160 mg/kg
CC(C)N(CCOc1ccc(N/C(=N\c2ccc(Cl)c(Cl)c2)c2ccccc2)cc1)C(C)C.Cl	400	1000	13.8	
Cl.c1ccc(/N=C(\Nc2ccc(SCCN3CCCC3)cc2)c2ccccc2)cc1	200	587	12.5	
Br.CN(C)CCOc1ccc(N/C(=N\c2ccccc2)c2ccccc2)cc1	112	500		Change [4]: 13.1%
Br.c1ccc(/N=C(\Nc2ccc(OCCCN3CCCC3)cc2)c2ccccc2)cc1	125	543	23.5	
CC(C)N(CCOc1ccccc1/N=C(/Nc1ccccc1)c1ccccc1)C(C)C.Cl	253	840	18.3	
COc1ccc(/C(=N\c2ccc(OCCN(C(C)C)C(C)C)cc2)Nc2ccccc2)cc1.Cl	140	475	18.5	
Br.COc1ccc(N/C(=N/c2ccc(OCCCN3CCCC3)cc2)c2ccc(C)cc2)cc1	43	400	12.6	
CC(C)N(CCOc1ccc(N/C(=N\c2cccc(C(F)(F)F)c2)c2ccccc2)cc1)C(C)C.Cl	400	1000		Change [17]: 0%
CC(C)N(CCOc1ccc(N/C(=N\Cc2ccccc2)c2ccccc2)cc1)C(C)C.Cl	187	450		Change [5]: 0%
Br.CN(CCOc1ccc(N/C(=N\c2ccccc2)c2ccccc2)cc1)Cc1ccccc1	233	500	15.9	
CC(C)N(CCOc1cccc(N/C(=N\c2ccccc2)c2ccccc2)c1)C(C)C.Cl	107	240		Change [18]: 28.1%
CCCCNC(=N)NC(=N)N [BUFORMIN]				LD50 [8]: 140 mg/kg; LD50 [9]: 500 mg/kg; Reduction [11]: 0%
N=C(N)NC(=N)NCCc1ccccc1 [PHENFORMIN]				Reduction [19]: 46%; Reduction [20]: 50%; Reduction [11]: 0%; Reduction [21]: 62%
